Measurements from ChEMBL document CHEMBL3588853, “Synthesis, biological evaluation, and molecular docking studies of novel 1-benzene acyl-2-(1-methylindol-3-yl)-benzimidazole derivatives as potential tubulin polymerization inhibitors” (Eur J Med Chem, 2015).
Values belong to the molecule of their own block, whether it stands above or below them.

Legend:
[1] = system: MCF7; experiment: Growth inhibition of human MCF7 cells assessed as inhibition of cell proliferation after 24 hrs by MTT assay; format: functional; details: MCF7, 24 h
Procedure, shortened: (§1)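 Cells seeded at (1–5) × 10^3 per well and grown 12 h at 37 °C. Compounds added at increasing concentrations in medium with 10% FBS for 24 h. MTT dye then added, followed by 3–4 h at 37 °C. Medium discarded, formazan dissolved in DMSO and plate read. GI50 calculated relative to DMSO-treated control wells.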

[2] = biological target: Tubulin (Bos taurus, UniProt Q6B856+Q862F3); experiment: Inhibition of bovine brain tubulin polymerization extent after 20 mins by turbidimetrically
Tubulin, sequence (Q6B856 whole entry): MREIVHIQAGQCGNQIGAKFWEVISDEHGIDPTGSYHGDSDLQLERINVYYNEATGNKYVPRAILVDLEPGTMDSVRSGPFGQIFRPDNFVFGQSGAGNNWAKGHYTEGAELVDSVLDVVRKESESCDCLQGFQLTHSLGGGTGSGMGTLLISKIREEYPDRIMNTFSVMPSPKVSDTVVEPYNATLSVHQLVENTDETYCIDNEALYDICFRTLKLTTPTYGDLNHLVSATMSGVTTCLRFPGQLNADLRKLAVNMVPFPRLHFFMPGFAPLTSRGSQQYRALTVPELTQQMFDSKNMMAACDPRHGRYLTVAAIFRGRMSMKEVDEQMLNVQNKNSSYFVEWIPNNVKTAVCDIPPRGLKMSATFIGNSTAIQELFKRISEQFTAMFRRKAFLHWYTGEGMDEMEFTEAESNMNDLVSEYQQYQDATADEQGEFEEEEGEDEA
Tubulin, sequence (Q862F3 whole entry): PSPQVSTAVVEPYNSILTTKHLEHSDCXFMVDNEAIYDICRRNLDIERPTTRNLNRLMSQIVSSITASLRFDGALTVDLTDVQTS

[3] = system: A549; experiment: Growth inhibition of human A549 cells assessed as inhibition of cell proliferation after 24 hrs by MTT assay; format: functional; details: A549, 24 h; procedure, shortened: as §1
[4] = system: HepG2; experiment: Growth inhibition of human HepG2 cells assessed as inhibition of cell proliferation after 24 hrs by MTT assay; format: functional; details: HepG2, 24 h; procedure, shortened: as §1
[5] = biological target: Tubulin (Bos taurus) (UniProt Q6B856+Q862F3); details: at 5 µM
[6] = system: A549; experiment: Induction of cell cycle arrest in human A549 cells assessed as accumulation at G0/G1 phase at 1 uM after 24 hrs by propidium iodide staining based flow cytometric analysis (reference value: 79.11%); format: functional
[7] = system: A549; experiment: Induction of cell cycle arrest in human A549 cells assessed as accumulation at G2/M phase at 1 uM after 24 hrs by propidium iodide staining based flow cytometric analysis (reference value: 13.26%); format: functional
[8] = system: A549; experiment: Induction of cell cycle arrest in human A549 cells assessed as accumulation at S phase at 1 uM after 24 hrs by propidium iodide staining based flow cytometric analysis (reference value: 7.63%); format: functional
[9] = system: A549; experiment: Induction of cell cycle arrest in human A549 cells assessed as accumulation at SubG0 phase at 1 uM after 24 hrs by propidium iodide staining based flow cytometric analysis (reference value: 0%); format: functional
[10] = system: A549; experiment: Induction of cell cycle arrest in human A549 cells assessed as accumulation at G0/G1 phase at 2 uM after 24 hrs by propidium iodide staining based flow cytometric analysis (reference value: 79.11%); format: functional
[11] = system: A549; experiment: Induction of cell cycle arrest in human A549 cells assessed as accumulation at G2/M phase at 2 uM after 24 hrs by propidium iodide staining based flow cytometric analysis (reference value: 13.26%); format: functional
[12] = system: A549; experiment: Induction of cell cycle arrest in human A549 cells assessed as accumulation at S phase at 2 uM after 24 hrs by propidium iodide staining based flow cytometric analysis (reference value: 7.63%); format: functional
[13] = system: A549; experiment: Induction of cell cycle arrest in human A549 cells assessed as accumulation at SubG0 phase at 2 uM after 24 hrs by propidium iodide staining based flow cytometric analysis (reference value: 0%); format: functional
[14] = system: A549; experiment: Induction of cell cycle arrest in human A549 cells assessed as accumulation at G0/G1 phase at 5 uM after 24 hrs by propidium iodide staining based flow cytometric analysis (reference value: 79.11%); format: functional
[15] = system: A549; experiment: Induction of cell cycle arrest in human A549 cells assessed as accumulation at G2/M phase at 5 uM after 24 hrs by propidium iodide staining based flow cytometric analysis (reference value: 13.26%); format: functional
[16] = system: A549; experiment: Induction of cell cycle arrest in human A549 cells assessed as accumulation at S phase at 5 uM after 24 hrs by propidium iodide staining based flow cytometric analysis (reference value: 7.63%); format: functional
[17] = system: A549; experiment: Induction of cell cycle arrest in human A549 cells assessed as accumulation at SubG0 phase at 5 uM after 24 hrs by propidium iodide staining based flow cytometric analysis (reference value: 0%); format: functional
[18] = system: A549; experiment: Induction of apoptosis in human A549 cells assessed as necrotic cells at 1 uM after 24 hrs by annexin V/PI double staining FACScalibur flow cytometry (reference value: 0.529%); format: functional
[19] = system: A549; experiment: Induction of apoptosis in human A549 cells assessed as late apoptotic cells at 1 uM after 24 hrs by annexin V/PI double staining FACScalibur flow cytometry (reference value: 0.406 %); format: functional
[20] = system: A549; experiment: Induction of apoptosis in human A549 cells assessed as early apoptotic cells at 1 uM after 24 hrs by annexin V/PI double staining FACScalibur flow cytometry (reference value: 0.061%); format: functional
[21] = system: A549; experiment: Induction of apoptosis in human A549 cells assessed as viable cells at 1 uM after 24 hrs by annexin V/PI double staining FACScalibur flow cytometry (reference value: 99%); format: functional; details: A549, 24 h, read-out: Activity
[22] = system: A549; experiment: Induction of apoptosis in human A549 cells assessed as necrotic cells at 2 uM after 24 hrs by annexin V/PI double staining FACScalibur flow cytometry (reference value: 0.529%); format: functional
[23] = system: A549; experiment: Induction of apoptosis in human A549 cells assessed as late apoptotic cells at 2 uM after 24 hrs by annexin V/PI double staining FACScalibur flow cytometry (reference value: 0.406 %); format: functional
[24] = system: A549; experiment: Induction of apoptosis in human A549 cells assessed as early apoptotic cells at 2 uM after 24 hrs by annexin V/PI double staining FACScalibur flow cytometry (reference value: 0.061%); format: functional
[25] = system: A549; experiment: Induction of apoptosis in human A549 cells assessed as viable cells at 2 uM after 24 hrs by annexin V/PI double staining FACScalibur flow cytometry (reference value: 99%); format: functional; details: A549, 24 h, read-out: Activity
[26] = system: A549; experiment: Induction of apoptosis in human A549 cells assessed as necrotic cells at 5 uM after 24 hrs by annexin V/PI double staining FACScalibur flow cytometry (reference value: 0.529%); format: functional
[27] = system: A549; experiment: Induction of apoptosis in human A549 cells assessed as late apoptotic cells at 5 uM after 24 hrs by annexin V/PI double staining FACScalibur flow cytometry (reference value: 0.406 %); format: functional
[28] = system: A549; experiment: Induction of apoptosis in human A549 cells assessed as early apoptotic cells at 5 uM after 24 hrs by annexin V/PI double staining FACScalibur flow cytometry (reference value: 0.061%); format: functional
[29] = system: A549; experiment: Induction of apoptosis in human A549 cells assessed as viable cells at 5 uM after 24 hrs by annexin V/PI double staining FACScalibur flow cytometry (reference value: 99%); format: functional; details: A549, 24 h, read-out: Activity

Structure (SMILES): COc1ccc(C(=O)n2c(-c3cn(C)c4ccc(Br)cc34)nc3ccccc32)cc1OC
GI50 [1]: 11.3 µM | IC50 [2]: 2.4 µM | GI50 [3]: 3.4 µM | GI50 [4]: 9.7 µM | inhibition [5]: 85%

Structure (SMILES): COc1cc(C(=O)n2c(-c3cn(C)c4ccc(Br)cc34)nc3ccccc32)cc(OC)c1OC
GI50 [1]: 9.7 µM | IC50 [2]: 2 µM | GI50 [3]: 3 µM | GI50 [4]: 8.2 µM | inhibition [5]: 91%

Structure (SMILES): Cn1cc(-c2nc3ccccc3n2C(=O)c2cccc(Br)c2)c2ccccc21
GI50 [1]: 63.4 µM | IC50 [2]: 35.2 µM | GI50 [3]: 34.2 µM | GI50 [4]: 61.4 µM | inhibition [5]: 52%

Structure (SMILES): COc1ccc(/C=C\c2cc(OC)c(OC)c(OC)c2)cc1O [COMBRETASTATIN A4]
GI50 [1]: 9.4 µM | GI50 [3]: 2.8 µM | GI50 [4]: 7.4 µM | inhibition [5]: 93%

Structure (SMILES): COc1ccc2c(c1)c(-c1nc3ccccc3n1C(=O)c1cc(OC)c(OC)c(OC)c1)cn2C
GI50 [1]: 5.1 µM | IC50 [2]: 1.5 µM | Activity [6]: 60.17% | Activity [7]: 27.23% | Activity [8]: 12.51% | Activity [9]: 0% | Activity [10]: 57.42% | Activity [11]: 33.21% | Activity [12]: 12.51% | Activity [13]: 0% | Activity [14]: 49.3% | Activity [15]: 39.46% | Activity [16]: 11.24% | Activity [17]: 0% | Activity [18]: 0.59% | Activity [19]: 4.77% | Activity [20]: 14.8% | viability at 1 µM [21]: 79.8% | Activity [22]: 0.543% | Activity [23]: 5.13% | Activity [24]: 17% | viability at 2 µM [25]: 77.3% | Activity [26]: 0.595% | Activity [27]: 6.03% | Activity [28]: 17.2% | viability at 5 µM [29]: 76.2% | GI50 [3]: 2.4 µM | GI50 [4]: 3.8 µM | inhibition [5]: 96%

Structure (SMILES): Cn1cc(-c2nc3ccccc3n2C(=O)c2ccccc2)c2cc(Br)ccc21
GI50 [1]: 50.3 µM | IC50 [2]: 25.3 µM | GI50 [3]: 23.1 µM | GI50 [4]: 48.1 µM | inhibition [5]: 60%

Structure (SMILES): COc1ccc2c(c1)c(-c1nc3ccccc3n1C(=O)c1ccccc1OC)cn2C
GI50 [1]: 23.9 µM | IC50 [2]: 8.4 µM | GI50 [3]: 11.9 µM | GI50 [4]: 23.6 µM | inhibition [5]: 73%

More lines, in order of falling GI50 [1], values ahead:

GI50 [1]: 68.2 µM | IC50 [2]: 39.7 µM | GI50 [3]: 38.5 µM | GI50 [4]: 67.3 µM | inhibition [5]: 51%
Structure (SMILES): Cn1cc(-c2nc3ccccc3n2C(=O)c2cccc(Br)c2)c2cc(Br)ccc21

GI50 [1]: 55.8 µM | IC50 [2]: 32.3 µM | GI50 [3]: 29.5 µM | GI50 [4]: 54.2 µM | inhibition [5]: 55%
Structure (SMILES): COc1ccc2c(c1)c(-c1nc3ccccc3n1C(=O)c1ccccc1Br)cn2C

GI50 [1]: 38.4 µM | IC50 [2]: 19.6 µM | GI50 [3]: 16.7 µM | GI50 [4]: 37.9 µM | inhibition [5]: 64%
Structure (SMILES): COc1ccc2c(c1)c(-c1nc3ccccc3n1C(=O)c1ccccc1)cn2C

GI50 [1]: 16.3 µM | IC50 [2]: 4.6 µM | GI50 [3]: 10.4 µM | GI50 [4]: 15.2 µM | inhibition [5]: 80%
Structure (SMILES): COc1ccc(C(=O)n2c(-c3cn(C)c4ccccc34)nc3ccccc32)cc1

GI50 [1]: 15.7 µM | IC50 [2]: 4.4 µM | GI50 [3]: 10.2 µM | GI50 [4]: 13.6 µM | inhibition [5]: 81%
Structure (SMILES): COc1cccc(C(=O)n2c(-c3cn(C)c4ccccc34)nc3ccccc32)c1

GI50 [1]: 14.8 µM | IC50 [2]: 3.5 µM | GI50 [3]: 4.9 µM | GI50 [4]: 12.8 µM | inhibition [5]: 82%
Structure (SMILES): COc1ccc(C(=O)n2c(-c3cn(C)c4ccc(OC)cc34)nc3ccccc32)cc1
